Test results reported in ChEMBL document CHEMBL1155742, “Phomoxanthones A and B, novel xanthone dimers from the endophytic fungus Phomopsis species” (J Nat Prod, 2001).
In brackets after ≈: the same amount, converted by molar mass.

Legend:
[1] = test system: Plasmodium falciparum; test: Antimalarial activity against multidrug-resistant Plasmodium falciparum K1 by [3H]hypoxanthine uptake; type: functional, organism-based
How it was run: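 Multidrug-resistant P. falciparum K1 tested in vitro by microculture radioisotope technique. IC50 is the concentration giving 50% reduction of parasite growth, measured as [3H]-hypoxanthine uptake, reported in µg/mL.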

[2] = test system: Vero; test: Cytotoxicity against african green monkey Vero cells by SRB assay; type: cell-based; conditions: Chlorocebus sabaeus
How it was run: (§1)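 Purified compounds tested for cytotoxicity by a colorimetric method on human epidermoid carcinoma KB, human breast cancer BC-1 and African monkey kidney fibroblast Vero cells. Values are IC50 in µg/mL. Ellipticine served as the standard for KB and BC-1.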

[3] = Cytotoxicity against human BC1 cells by SRB assay; type: functional, cell-based; how it was run: as §1
[4] = test system: KB; test: Cytotoxicity against human KB cells by SRB assay; type: functional, cell-based; how it was run: as §1
[5] = test system: Mycobacterium tuberculosis; test: Antitubercular activity against Mycobacterium tuberculosis H37Ra by microplate Alamar blue assay; type: functional
How it was run: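 Growth inhibition of M. tuberculosis H37Ra measured by Microplate Alamar Blue Assay; activity reported as MIC in µg/mL.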

Compound	IC50 [1] [µg/mL]	IC50 [2] [µg/mL]	IC50 [3] [µg/mL]	IC50 [4] [µg/mL]	MIC [5] [µg/mL]
C[C@@H]1CC[C@H]2[C@@H](C)C(=O)O[C@@H]3O[C@@]4(C)CC[C@@H]1[C@]32OO4 [ARTEMISININ]	0.0011 (≈ 0.0039 µM)	–	–	–	–
C[C@@H]1CC(O)=C2C(=O)c3c(O)ccc(-c4ccc(O)c5c4O[C@@]4(CO)C(=C(O)C[C@@H](C)[C@H]4O)C5=O)c3O[C@]2(CO)[C@@H]1O [DEACETYLPHOMOXANTHONE A]	> 20	> 50	> 20	> 20	> 200
CC(=O)OC[C@]12Oc3ccc(-c4ccc(O)c5c4O[C@@]4(COC(C)=O)C(=C(O)C[C@@H](C)[C@H]4OC(C)=O)C5=O)c(O)c3C(=O)C1=C(O)C[C@@H](C)[C@H]2OC(C)=O [PHOMOXANTHONE B]	0.33 (≈ 0.44 µM)	1.8 (≈ 2.4 µM)	0.7 (≈ 0.932 µM)	4.1 (≈ 5.46 µM)	6.25 (≈ 8.33 µM)
NNC(=O)c1ccncc1 [ISONIAZID]	–	–	–	–	0.05 (≈ 0.365 µM)
Cc1c2ccncc2c(C)c2c1[nH]c1ccccc12 [ELLIPTECINE]	–	–	0.6 (≈ 2.44 µM)	0.46 (≈ 1.87 µM)	–
CC(=O)OC[C@]12Oc3c(-c4ccc(O)c5c4O[C@@]4(COC(C)=O)C(=C(O)C[C@@H](C)[C@H]4OC(C)=O)C5=O)ccc(O)c3C(=O)C1=C(O)C[C@@H](C)[C@H]2OC(C)=O [PHOMOXANTHONE A]	0.11 (≈ 0.147 µM)	1.4 (≈ 1.86 µM)	0.51 (≈ 0.679 µM)	0.99 (≈ 1.32 µM)	0.5 (≈ 0.666 µM)
NC[C@H]1O[C@H](O[C@H]2[C@H](O)[C@@H](O[C@H]3O[C@H](CO)[C@@H](O)[C@H](N)[C@H]3O)[C@H](N)C[C@@H]2N)[C@H](O)[C@@H](O)[C@@H]1O.O=S(=O)(O)O [KANAMYCIN SULFATE]	–	–	–	–	2.5
